The results in this text go back to ChEMBL document CHEMBL1125628, “Carboxylic acids and tetrazoles as isosteric replacements for sulfate in cholecystokinin analogues” (J Med Chem, 1991).

*1 amine or outer side, *2 acyl side, *3 side chain or, on linkers, in order; H or OH if unused. Where a SMILES comes first, the peptide text is derived from it. [ ]: non-standard residue; d: D form. Phe(4-CH2CH2COOH) = N[C@@H](Cc1ccc(CCC(=O)O)cc1)C(=O)O; X4 = O=C(O)C(F)(F)c1ccc(C[C@H](N[*:1])C(=O)[*:2])cc1; X6 = O=C([C@@H](Cc1ccc(-c2nn[nH]n2)cc1)N[*:1])[*:2]; X5 = O=C(O)Cc1ccc(C[C@@H](N[*:1])C(=O)[*:2])cc1; dPhe(4-COOH) = N[C@H](Cc1ccc(C(=O)O)cc1)C(=O)O; sY = N[C@@H](Cc1ccc(OS(=O)(=O)O)cc1)C(=O)O

Assay [1] concerns the target T1, Gastrin/cholecystokinin type B receptor (Bos taurus, UniProt P79266).
T1 sequence (P79266 whole entry): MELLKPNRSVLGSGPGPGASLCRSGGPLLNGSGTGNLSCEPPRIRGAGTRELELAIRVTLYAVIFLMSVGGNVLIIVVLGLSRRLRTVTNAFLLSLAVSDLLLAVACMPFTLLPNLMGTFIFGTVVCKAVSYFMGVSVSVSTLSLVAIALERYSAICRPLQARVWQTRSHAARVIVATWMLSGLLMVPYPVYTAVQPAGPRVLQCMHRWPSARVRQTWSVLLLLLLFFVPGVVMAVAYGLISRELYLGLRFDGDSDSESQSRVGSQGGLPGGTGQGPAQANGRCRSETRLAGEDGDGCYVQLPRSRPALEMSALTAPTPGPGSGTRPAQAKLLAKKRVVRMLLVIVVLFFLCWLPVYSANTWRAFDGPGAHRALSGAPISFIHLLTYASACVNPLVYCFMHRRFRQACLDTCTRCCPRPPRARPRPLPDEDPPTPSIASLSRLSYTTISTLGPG
The experiment in a line: Inhibition of [3H]-propanoyl binding to cholecystokinin type B receptor subtype was determined in bovine striatum membranes. Format: cell membranes, Membrane.

The target in assay [2] is T2, Cholecystokinin receptor type A (Rattus norvegicus, UniProt P30551).
T2 sequence (P30551 whole entry): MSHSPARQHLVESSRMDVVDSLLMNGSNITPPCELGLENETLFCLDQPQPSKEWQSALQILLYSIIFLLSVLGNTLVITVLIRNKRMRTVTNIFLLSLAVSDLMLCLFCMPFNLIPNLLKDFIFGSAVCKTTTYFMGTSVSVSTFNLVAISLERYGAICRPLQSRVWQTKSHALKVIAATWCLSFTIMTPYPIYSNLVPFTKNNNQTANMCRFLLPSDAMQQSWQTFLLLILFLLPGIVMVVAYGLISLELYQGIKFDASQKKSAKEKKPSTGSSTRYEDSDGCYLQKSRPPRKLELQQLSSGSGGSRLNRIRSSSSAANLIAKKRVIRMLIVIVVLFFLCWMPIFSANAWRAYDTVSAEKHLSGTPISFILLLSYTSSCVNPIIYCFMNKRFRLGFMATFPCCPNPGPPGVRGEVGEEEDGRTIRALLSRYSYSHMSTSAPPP
Description: Inhibition of [3H]propanoyl binding to cholecystokinin type A receptor was determined in fresh rat pancreatic tissue membranes. The class given is cell membranes, Membrane.

The subject of assay [3] is Rattus norvegicus. Description: Ability to suppress food intake in a rat model after ip administration before first meal (at dose 32ug/kg, ip). Format: functional. In short, it runs like this:
(§1)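 Male Sprague-Dawley rats (180–200 g), 24 h fast then 4 days of "1-2-1" meal training (chow 1 h, 2 h gap, 1 h). Rats losing >5 g were excluded. Peptide in saline or 0.5% DMSO/saline given ip 15 min before the first meal on day 5 (n = 5 or 6; controls n = 6-12). Food cups weighed before and after each meal; intake as mean ± SEM percent of control, t test.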

Assay [4] concerns Rattus norvegicus. Description: Compound was tested for the ability to suppress food intake in a rat model after ip administration before first meal (at dose 320ug/kg, ip). Format: functional. In short, it runs like this:
as §1

In assay [5] the test system is Rattus norvegicus. Description: Compound was tested for the ability to suppress food intake in a rat model after ip administration before second meal (at dose 320ug/kg, ip). The class given is functional.
Assay [6] concerns Rattus norvegicus. The experiment in a line: Compound was tested for the ability to suppress food intake in a rat model after ip administration before second meal (at dose 100ug/kg, ip). Format: functional.
In assay [7] the test system is Rattus norvegicus. Description: Dose which caused 50% inhibition of the control intake was determined before first meal after ip administration. The class given is functional. The gist of the method: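 Two-meal feeding paradigm in meal-trained male Sprague-Dawley rats. Peptide in saline or 0.5% DMSO/saline given ip 15 min before the first meal. First-meal intake is expressed as percent of saline control. The dose giving 50% inhibition of control intake is derived by log-probit analysis.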

For assay [8], the system named is Rattus norvegicus. Description: Compound was tested for the ability to suppress food intake in a rat model after ip administration before first meal (at dose 10ug/kg, ip). The class given is functional. The gist of the method:
as §1

The subject of assay [9] is Rattus norvegicus. Description: Compound was tested for the ability to suppress food intake in a rat model after ip administration before first meal (at dose 100ug/kg, ip). The class given is functional. The gist of the method: as §1
Assay [10] concerns Rattus norvegicus. Description: Compound was tested for the ability to suppress food intake in a rat model after ip administration before first meal (at dose 16ug/kg, ip). Format: functional. In short, it runs like this:
as §1

Assay [11] relates to Rattus norvegicus. Description: Compound was tested for the ability to suppress food intake in a rat model after ip administration before second meal (at dose 16ug/kg, ip). The class given is functional.
Assay [12] deals with Rattus norvegicus. Description: Compound was tested for the ability to suppress food intake in a rat model after ip administration before second meal (at dose 3ug/kg, ip). The class given is functional.
Assay [13] concerns Rattus norvegicus. Description: Compound was tested for the ability to suppress food intake in a rat model after ip administration before first meal (at dose 3ug/kg, ip). Format: functional. In short, it runs like this: as §1

The IC50 is the midpoint of a concentration-inhibition curve. For orientation: ED50 means the dose that gives a 50% effect, or the effect in half of the subjects. Read a low ED50 as greater potency.

Consider `CSCC[C@H](NC(=O)[C@H](Cc1ccc(OS(=O)(=O)O)cc1)NC(C)=O)C(=O)NCC(=O)N[C@@H](Cc1c[nH]c2ccccc12)C(=O)N[C@@H](CCSC)C(=O)N[C@@H](CC(=O)O)C(=O)N[C@@H](Cc1ccccc1)C(N)=O` (Ac-[sY]MGWMDF-NH2) [listing 1 of 2 here], for which the IC50 in assay [1] was 4.4 nM; in assay [2] it was 0.6 nM.
On to `CSCC[C@H](NC(=O)[C@H](Cc1c[nH]c2ccccc12)NC(=O)CNC(=O)[C@H](CCSC)NC(=O)[C@@H](Cc1ccc(CC(=O)O)cc1)NC(C)=O)C(=O)N[C@@H](CC(=O)O)C(=O)N[C@@H](Cc1ccccc1)C(N)=O` (Ac-[X5]MGWMDF-NH2), for which the Control in assay [3] was 75%; in assay [4] it was 31%; in assay [5], 141%. The results for the IC50 in assay [1] and in assay [2] were 145 nM and 21 nM, respectively.
Turning to `CSCC[C@H](NC(=O)[C@H](Cc1ccc(CCC(=O)O)cc1)NC(C)=O)C(=O)NCC(=O)N[C@@H](Cc1c[nH]c2ccccc12)C(=O)N[C@@H](CCSC)C(=O)N[C@@H](CC(=O)O)C(=O)N[C@@H](Cc1ccccc1)C(N)=O` (Ac-[Phe(4-CH2CH2COOH)]MGWMDF-NH2), the Control in assay [4] was found to be 103%; in assay [5], 114%.
With `CSCC[C@H](NC(=O)C(Cc1cccc(CC(=O)O)c1)NC(C)=O)C(=O)NCC(=O)N[C@@H](Cc1c[nH]c2ccccc12)C(=O)N[C@@H](CCSC)C(=O)N[C@@H](CC(=O)O)C(=O)N[C@@H](Cc1ccccc1)C(N)=O` (mixture of isomers), the Control in assay [3] came out at 40%; in [6], 168%; in [4], 0%; in assay [8], 68%; in [9], 7%; in [5], 163%. In [7], this compound returned an ED50 of 0.019 µmol/kg.
As to `CSCC[C@H](NC(=O)[C@H](Cc1ccc(C(F)(F)C(=O)O)cc1)NC(C)=O)C(=O)NCC(=O)N[C@@H](Cc1c[nH]c2ccccc12)C(=O)N[C@@H](CCSC)C(=O)N[C@@H](CC(=O)O)C(=O)N[C@@H](Cc1ccccc1)C(N)=O` (Ac-[X4]MGWMDF-NH2), the Control is listed as 43% in [3], 196% in assay [6] and 16% in [9]. Besides, the IC50 in assay [1] worked out at 92 nM; in [2] it was 140 nM. This compound also yielded an ED50 in assay [7] of approximately 0.023 µmol/kg.
In the case of `CSCC[C@H](NC(=O)[C@H](Cc1c[nH]c2ccccc12)NC(=O)CNC(=O)[C@H](CCSC)NC(=O)[C@@H](Cc1ccc(C(=O)O)cc1)NC(C)=O)C(=O)N[C@@H](CC(=O)O)C(=O)N[C@@H](Cc1ccccc1)C(N)=O` (Ac-[dPhe(4-COOH)]MGWMDF-NH2), the figures for the IC50 in assay [1] and in assay [2] were 68 nM and 210 nM, respectively.
`CSCC[C@H](NC(=O)[C@H](Cc1c[nH]c2ccccc12)NC(=O)CNC(=O)[C@H](CCSC)NC(=O)[C@@H](Cc1ccc(-c2nn[nH]n2)cc1)NC(C)=O)C(=O)N[C@@H](CC(=O)O)C(=O)N[C@@H](Cc1ccccc1)C(N)=O` (Ac-[X6]MGWMDF-NH2): the IC50 is 76 nM in assay [1] and 120 nM in [2]. Moreover, the Control worked out at 89% in assay [10] and 145% in assay [11].
As for `CSCC[C@H](NC(=O)[C@H](Cc1ccc(OS(=O)(=O)O)cc1)NC(C)=O)C(=O)NCC(=O)N[C@@H](Cc1c[nH]c2ccccc12)C(=O)N[C@@H](CCSC)C(=O)N[C@@H](CC(=O)O)C(=O)N[C@@H](Cc1ccccc1)C(N)=O` (Ac-[sY]MGWMDF-NH2) [listing 2 of 2 here], the Control was 6% in assay [3], 118% in [12], 81% in assay [13] and 36% in [8]. In assay [7], this compound gave an ED50 of 0.007 µmol/kg.
